Test results published in ChEMBL document CHEMBL3580599, “Synthesis and Biological Evaluation of Novel Homoisoflavonoids for Retinal Neovascularization” (J Med Chem, 2015).
Activity calls are given as the source filed them. The calls are words filed in the database; no cut-off is given here.

What was measured:
[1] = (§1) Growth inhibition of human HREC cells assessed as reduction in cell number after 48 hrs by alamarBlue based fluorescence assay; format: functional
Summary of the method: (§2)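 Cells (2,500 per well in growth medium) were allowed 24 h, then exposed 48 h to compound over 0.5 nM–500 μM. alamarBlue was added and fluorescence read 4 h later (ex 560/em 590 nm). Dose-response curves were fitted relative to DMSO control; compounds not reducing cell number ≥50% at the top concentration were reported as GI50 >100 μM.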

HREC [2] = assay: as §1; format: functional; summary of the method: as §2
[3] = Growth inhibition of human HUVEC cells assessed as reduction in cell number after 48 hrs by alamarBlue based fluorescence assay; summary of the method: as §2
[4] = Growth inhibition of human 92-1 cells assessed as reduction in cell number after 48 hrs by alamarBlue based fluorescence assay; format: functional; summary of the method: as §2
Y79 = assay: Growth inhibition of human Y79 cells assessed as reduction in cell number after 48 hrs by alamarBlue based fluorescence assay; format: functional; conditions: Y79, 48 h; summary of the method: as §2
[5] = Selectivity ratio of GI50 for HUVEC cells to GI50 for human HREC cells; format: ADME, cell-based; conditions: HUVEC cells and HREC cells, read-out: RatioGI50
[6] = Selectivity ratio of GI50 for human Y79 cells to GI50 for human HREC cells; format: ADME, cell-based; conditions: Y79 cells and HREC cells
[7] = Selectivity ratio of GI50 for human 92-1 cells to GI50 for human HREC cells; format: ADME, cell-based; conditions: 92-1 cells and HREC cells
[8] = Induction of apoptosis in human HREC cells assessed as nuclear morphology after 8 hrs by EdU incorporation assay; format: cell-based
Summary of the method: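 HRECs (25,000) on attachment-factor-coated coverslips, 24 h growth, then 12 h in serum-free EBM-2. Incubated 8 h with 10 μM EdU plus compound at various concentrations, then processed by click chemistry with DAPI counterstain and imaged. Nuclear morphology and EdU-positive cells were scored by image analysis. n = 3, at least triplicate experiments, SEM.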

HREC [9] = assay: Inhibition of cell migration in human HREC cells after 8 hrs scratch-wound assay; format: functional, cell-based
Summary of the method: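 HRECs (10⁵ per coated well) grown to confluence in EGM-2, starved 12 h in serum-free EBM-2, then scratched with a pipette tip and rinsed. Incubated in EGM-2 with compound at 37 °C, 5% CO₂. After 8 h, cells migrated into the scratch were counted from images.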

HREC [10] = assay: Antiangiogenic activity in human HREC cells assessed as inhibition of tube formation after 8 hrs by matrigel assay; format: functional, cell-based
Summary of the method: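 HRECs, 7,500 per well in EGM-2, plated on Matrigel basement membrane with or without compound; after 8 h, imaged and tube length measured by image analysis.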

[11] = Induction of apoptosis in human HREC cells assessed as activated caspase 3 up to 2 uM after 4 hrs by immunofluorescence assay; format: functional
Summary of the method: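 HRECs on coated coverslips, overnight in EGM-2, then treated 4 h at indicated concentrations. Fixed in 4% paraformaldehyde, permeabilized with 0.5% Triton X-100, immunostained for activated caspase 3 and imaged by confocal microscopy. Staurosporine 1 μM served as positive control.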

[12] = Induction of apoptosis in human HREC cells up to 2 uM after 4 hrs by TUNEL assay; format: functional
Summary of the method: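 HRECs, 25,000 per coated coverslip, grown overnight in EGM-2, then 4 h in fresh medium with compound. Fixed in 4% paraformaldehyde 20 min at room temperature, permeabilized with 0.25% Triton X-100 20 min, then TUNEL-labelled with DAPI counterstain. Percent apoptotic cells counted on three low-power fields per coverslip. n = 3, SEM.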

[13] = Toxicity in human HREC cells up to 2 uM by trypan blue exclusion assay; format: cell-based
Summary of the method: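 HRECs in complete EGM-2 grown to 70% confluency, then treated 48 h with compound. After trypsinization, live and dead cells, including floating cells, were counted by Trypan blue on a hemocytometer. Viability taken as live/total cells. n = 3, triplicate experiments, SEM.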

HREC [14] = assay: Induction of cell cycle arrest in human HREC cells assessed as cells accumulation at G2/M phase after 48 hrs by propidium iodide before flow cytometry analysis; format: functional, cell-based
Summary of the method: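 HRECs grown to 50% confluency in EGM-2, serum-starved overnight, then 48 h in fresh EGM-2 with compound. Fixed in 66% EtOH 2 h at 4 °C, stained with 20 μg/mL propidium iodide with 0.1% Triton X-100 and RNase for 30 min at 37 °C, then analysed by flow cytometry. Duplicate experiments.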

Mus musculus [15] = species on record: Mus musculus; assay: Inhibition of retinal neovascularization in oxygen-induced retinopathy mouse model at 1 uM in each eye relative to vehicle treated control; format: functional, organism-based
Summary of the method: (§3)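 Newborn C57BL/6 pups with nursing mother held in 75% O₂ from P7 to P12. At P12, under isoflurane, 0.5 μL of a 10 μM solution (DMSO stock diluted into PBS) was injected intravitreally into each eye, estimated to give 1 μM in vitreous. Controls got vehicle or 5 ng anti-VEGF antibody. Retinas were whole-mounted, stained with isolectin B4-Alexa 488 and imaged by confocal microscopy.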

Mus musculus [16] = species on record: Mus musculus; assay: Ocular toxicity in mouse model assessed as gross morphological changes in retinal vasculature at 1 uM; format: organism-based; conditions: in vivo; summary of the method: as §3

COc1ccc(CC2COc3cc(OC)c(OC)c(OC)c3C2=O)cc1OC(=O)[C@H](Cc1ccccc1)NC(=O)OC(C)(C)C (some centres not stated)
GI50 [1]: 55 nM | inhibition (HREC [2]): Dose-dependent effect | GI50 at 48 h [3]: 750 nM | GI50 [4]: > 100000 nM | GI50 (Y79): 12000 nM | selectivity ratio [5]: 14 | selectivity ratio [6]: 218 | selectivity ratio [7]: > 1000 | Activity [8]: Non-toxic | inhibition (HREC [9]): Dose-dependent effect | inhibition (HREC [10]): Dose-dependent effect | Activity [11]: <10% | Activity [12]: <10% | Activity [13]: Non-toxic | Activity (HREC [14]): Dose-dependent effect | inhibition (Mus musculus [15]): Active | Activity (Mus musculus [16]): Non-toxic
